Assay outcomes (PubChem)
Sampled rows, rich in hits. Any-hit rate of the full collection: about 2.3%.
MT1-MMP act inh = blockers of MT1-MMP proenzyme processing, primary screen, HT1080 RFP-PRO-GFP cells, GFP/RFP fluorescence. Matrix metalloproteinase-14 (Homo sapiens), P50281. GFP/RFP ratio fluorescence, overnight; percent of plate control window, DMSO zero. GFP/RFP ratio change, % at 20 µM. 360,000 compounds, 0.061% hits. AID 651647, 2012;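 active = GFP/RFP ratio change of at least 30% with cell ATP level not reduced by more than half and red fluorescence within 50% of control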
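Test system: HT1080 RFP-PRO-GFP cells; Benchmarks: DMSO and RFP-L50D-GFP cell wells; Timing: cells overnight before dosing, compound overnight, 37 °C, 5% CO2; Compound: one 20 µM compound dose with 1% DMSO; Read-out: GFP/RFP fluorescence ratio.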
SUMO1 PPI mod = modulators of SUMO1 protein-protein interactions, primary screen, biochemical, uHTS; Small ubiquitin-related modifier 1 (Homo sapiens), P63165; SUMO1 binding to a labelled peptide, TR-FRET, 1 h; 360,000 compounds, 0.33% hits; inhibition, % at 20 µM; in the data active = inhibition above about 37%
Target sequence (P63165 whole entry, looked up): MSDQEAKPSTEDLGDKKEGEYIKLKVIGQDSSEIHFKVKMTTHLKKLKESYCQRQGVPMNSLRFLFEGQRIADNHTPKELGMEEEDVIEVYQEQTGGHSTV
CSN deneddyl inh = inhibitors of CSN-mediated cullin deneddylation, primary screen, biochemical, fluorescence polarization, uHTS | COP9 signalosome complex subunit 5 (Homo sapiens), Q92905 | Purified CSN, SCF-Nedd8-OG deneddylation | 360,000 compounds, 0.38% hits | inhibition, % at 12.5 µM;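 active = pattern-corrected inhibition above about 35%, with an unprinted fluorescence ratio check between 0.5 and 1.5, limit read from the data, passing the limit was not always enough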;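 also: 0% = enzyme with substrate and 100% = substrate without enzyme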
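Detection – fluorescence polarization · System – HEK293T-derived human Csn5 enzyme · Controls – substrate-only high control, full reaction low control · Timing – 90 min, room temperature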
SKN-1 block = suppressors of acrylamide-induced Pgst-4::GFP reporter in worms, primary screen, SKN-1 inhibitor project, whole organism, uHTS, GFP/RFP fluorescence ratio, strain VP596; inhibition, % at 21.8 µM; C. elegans VP596 Pgst-4::GFP/RFP ratio, 24 h; 360,000 compounds, 0.49% hits;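 active = interference check ratio from 0.5 to 1.5 plus GFP to RFP signal ratio inhibition reaching or exceeding a fixed threshold, cut at about 30% in these data, passing the limit was not always enough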
Rpn11 block = Rpn11 (PSMD14) deubiquitinase inhibitors, primary screen, biochemical, fluorescence polarization, uHTS. 26S proteasome non-ATPase regulatory subunit 14 (Homo sapiens), O00487. human 26S proteasome, Ub4-pepOG fluorescence polarization; 20S core pre-blocked with epoxomicin. inhibition, % at 20 µM. 360,000 compounds, 0.59% hits. AID 588493, 2011;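 active = inhibition at 20 µM, scaled to each plate's controls, above about 33%, limit read from the data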
DNMT1 block = human DNMT1 methyltransferase inhibitors, primary screen, biochemical, molecular beacon, fluorescence, HinP1I cleavage, uHTS; DNA (cytosine-5)-methyltransferase 1 (Homo sapiens), P26358; inhibition (reported as % activation of signal), % at 10 µM; 360,000 compounds, 0.83% hits; AID 588458, 2011; in the data active = inhibition above about 50%
DNMT1 interf DR = spectral interference with molecular beacon fluorescence, dose response, artefact control for DNMT1 inhibitor project, biochemical, fluorescent molecular beacon; 200 tested, under 10 active; spectral interference counter-screen; IC50, µM; shares compounds with DNMT1 block; AID 602382, 2012; call rule not given here
DNMT1 confirm = DNMT1 methyltransferase inhibitor retest, confirmation, biochemical, molecular beacon, fluorescence, single concentration; shares compounds with DNMT1 block; DNMT1 molecular beacon HinP1I cleavage; inhibition, % at 10 µM; 2,300 compounds, 8% hits;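 active = average inhibition of at least 30% in the single-concentration confirmation test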
DNMT1 interf = shows spectral interference in the DNMT1 beacon assay; shares compounds with DNMT1 block; DNMT1 molecular beacon spectral interference counterscreen, fluorescence 485/520; activation (fluorescence interference), % at 10 µM; 2,300 compounds, 1% hits; AID 602387;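 active = activation of at least 30% at 10 µM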;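 also: DNMT1 catalytic domain with a HinP1I cleavage step and a FAM/dabcyl DNA beacon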
Rpn11 inh conf = Rpn11 (PSMD14) deubiquitinase inhibitors, confirmation, biochemical, fluorescence polarization, single concentration; purified human 26S proteasome, Ub4-pepOG fluorescence polarization; proteasome pretreated with epoxomicin; shares compounds with Rpn11 block; inhibition, % at 20 µM; 1,900 compounds, 29% hits
MMP-2 counter-1 = MMP-2 enzyme inhibition, confirmation, counter-screen for RPN11 inhibitor project, biochemical, fluorescence, single concentration; shares compounds with Rpn11 block; recombinant MMP-2, FRET peptide cleavage fluorescence; inhibition, % at 20 µM; 1,900 compounds, 4% hits;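 also: human MMP-2 activated beforehand with APMA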
Target sequence (P08253 whole entry, looked up): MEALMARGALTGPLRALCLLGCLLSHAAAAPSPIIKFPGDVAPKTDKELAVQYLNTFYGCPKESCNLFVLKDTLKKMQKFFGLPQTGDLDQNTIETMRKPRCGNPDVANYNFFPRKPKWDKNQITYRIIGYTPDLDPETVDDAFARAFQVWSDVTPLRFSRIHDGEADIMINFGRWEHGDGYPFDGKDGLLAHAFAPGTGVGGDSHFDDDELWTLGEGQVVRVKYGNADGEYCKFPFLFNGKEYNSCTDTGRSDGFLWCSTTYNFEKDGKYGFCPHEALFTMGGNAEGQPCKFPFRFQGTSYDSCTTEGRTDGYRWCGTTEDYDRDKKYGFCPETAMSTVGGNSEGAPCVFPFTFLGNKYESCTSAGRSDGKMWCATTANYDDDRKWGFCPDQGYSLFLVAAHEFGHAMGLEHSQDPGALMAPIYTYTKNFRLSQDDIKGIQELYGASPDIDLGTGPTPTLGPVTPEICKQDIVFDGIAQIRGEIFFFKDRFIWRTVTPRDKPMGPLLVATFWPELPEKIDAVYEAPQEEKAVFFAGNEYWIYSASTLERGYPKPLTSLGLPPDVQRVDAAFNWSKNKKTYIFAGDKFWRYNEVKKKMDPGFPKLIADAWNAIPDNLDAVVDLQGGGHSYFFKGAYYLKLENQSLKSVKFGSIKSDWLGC
Thrombin FP = bovine thrombin protease inhibition, confirmation, counter-screen for Rpn11 inhibitor project, biochemical, fluorescence polarization, single concentration. inhibition, % at 20 µM. 1,900 compounds, 13% hits. shares compounds with Rpn11 block. bovine thrombin cleavage of Ub4-pepOG;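 active = mean inhibition at least 40% at 20 µM, or signal 3 deviations below plate average, so some actives read negative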;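 also: plate controls were thrombin with DMSO for no effect and buffer wells lacking thrombin for full effect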
CSN deneddyl val = Csn5 deneddylation inhibitors, confirmation, biochemical, fluorescence polarization, single concentration, SCF-Nedd8OG substrate. AID 720654, 2013. inhibition, % at 16.6 µM. shares compounds with CSN deneddyl inh. 540 compounds, 62% hits. Csn5 deneddylation of SCF-Nedd8OG, 90 min; in the data active = inhibition above about 50%;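 also: 0% = DMSO with enzyme and 100% = no enzyme wells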
MMP-2 counter-2 = MMP-2 protease inhibition counter-screen, confirmation, counter-screen for CSN deneddylation inhibitor project, biochemical, fluorescence, single concentration. shares compounds with CSN deneddyl inh. recombinant MMP-2, FRET substrate fluorescence, 60 min. inhibition, % at 16.6 µM. 540 compounds, 33% hits. AID 720655, 2013;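 active = corrected plate-normalized z-score of 5 or more, or -5 or less, or inhibition of 15% or more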;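 also: plate controls were DMSO wells with enzyme for no effect and buffer wells lacking MMP-2 for full effect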
Thrombin cntr = counter-screen for CSN deneddylation inhibitors: bovine thrombin inhibition | 540 compounds, 49% hits | bovine thrombin cleavage of Ub4-pepOG, fluorescence polarization | shares compounds with CSN deneddyl inh | inhibition, % at 16.6 µM;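 active = inhibition at or above a set limit, with a fluorescence interference ratio between 0.5 and a set maximum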
* marks the source's active call; other numbers are inactive results; . = not tested or not shown. Rule as the data show it, unless noted: active = inhibition above about 40%; inactive = the rest.

SMILES	MT1-MMP act inh	SUMO1 PPI mod	CSN deneddyl inh	SKN-1 block	Rpn11 block	DNMT1 block	DNMT1 confirm	DNMT1 interf	CSN deneddyl val	MMP-2 counter-2	Thrombin cntr	others
Cc1ccc(Cn2c(C(C)Nc3nc(-c4ccc(C)cc4)cs3)nc3cc(Cl)c(Cl)cc32)cc1 (stereo not drawn)	-1.6	110.1*	38.2*	13.3	71.4*	77.6*	11.2	4.5	55.0*	15.1*	7.5	Rpn11 inh conf=65.1*;MMP-2 counter-1=51.0*;Thrombin FP=-40.7
CCOc1c(Br)cc(C(=O)Nc2cccc(S(=O)(=O)N3CCOCC3)c2)cc1OC	-2.2	3.6	2.1	10.5	3.9	8.6	.	.	.	.	.
COc1ccccc1N(CC(=O)NCc1ccco1)S(=O)(=O)c1ccc(C)cc1	-1.9	22.3	43.8*	4.0	-28.2	93.4*	5.0	-0.4	61.6*	27.9*	6.3
O=C(/C=C/c1ccc([N+](=O)[O-])cc1)/C=C/c1ccco1	-5.8	12.3	46.4*	3.4	6.1	91.3*	4.7	3.3	76.7*	10.3	9.3
Cc1cc(OCC(=O)OCC(=O)N2CCCCC2)ccc1Cl	1.2	-1.5	-4.5	4.5	-4.0	2.4	.	.	.	.	.
C[C@H](c1ccccc1)N1C[C@@H](COCc2ccccc2)Oc2cc(N3CC[C@@H](N(C)C)C3)ccc2S1(=O)=O	-3.7	-19.2	0.1	12.0	.	.	.	.	.	.	.
N=c1c(S(=O)(=O)c2ccc(Br)cc2)cc2c(=O)n3ccccc3nc2n1C1CCCC1	1.5	-2.6	0.8	6.3	13.9	-3.1	.	.	.	.	.
COc1ccc(C2(C)NC(=O)N(CC(=O)Nc3ccc(-c4nc5ccc(C)cc5s4)cc3)C2=O)cc1 (stereo not drawn)	2.0	-1.8	-2.6	4.9	14.0	-13.2	.	.	.	.	.
C[C@@H]1CN([C@H](C)CO)C(=O)c2c(c3ccccc3n2C)-c2ccccc2CO[C@H]1CN(C)Cc1ccc(Oc2ccccc2)cc1	5.7	-4.2	1.6	3.9	4.6	-21.7	.	.	.	.	.
O=C(/C=C/c1ccco1)Nc1cccc(C(=O)Nc2ccccc2C(=O)O)c1	0.4	52.9*	42.0*	12.1	70.4*	85.5*	11.5	0.3	54.2*	6.0	12.5	Rpn11 inh conf=57.0*;MMP-2 counter-1=-13.8;Thrombin FP=30.7
Cc1cc(NC(=O)c2cncc(Br)c2)ccc1NC(=O)c1cc2ccccc2o1	-4.9	37.8	59.8*	-5.2	22.7	74.8*	10.1	-2.4	9.7	15.8*	-10.9
COc1ccccc1N1C(=N)S/C(=C\c2ccc(-c3ccccc3C(=O)O)o2)C1=O	-33.1	25.2	35.5*	2.9	69.5*	73.4*	4.9	2.7	59.5*	8.0	31.0*	Rpn11 inh conf=73.9*;MMP-2 counter-1=23.8;Thrombin FP=47.4*
Nc1nonc1-c1nc2ccccc2n1CC(=O)N/N=C/c1ccc(-c2ccccc2C(=O)O)o1	-1.4	19.8	-0.7	-1.3	4.5	39.6	.	.	.	.	.
O=C(C1=C(O)C(=O)N(c2nc3ccc(Cl)cc3s2)C1c1ccco1)c1ccco1 (stereo not drawn)	0.4	39.5*	44.1*	25.0	.	90.3*	12.1	3.5	53.2*	12.5	15.1*
O=C1CCCC2=C1C(c1ccco1)Nc1ccc3ccccc3c12 (stereo not drawn)	-2.2	14.6	39.6*	-0.6	-33.4	103.2*	50.3*	-5.2	.	17.3*	7.8	DNMT1 interf DR=>99
COc1ccc(-c2ccc(C(=O)Nc3ccc(OC)nc3)c3occc23)c(C)c1	-2.9	2.4	-5.7	6.1	13.2	-7.3	.	.	.	.	.
CC1(C(=O)NS(=O)(=O)Cc2cccc(Cl)c2)CCN1C(=O)C/C=C/c1ccccc1 (stereo not drawn)	-3.6	6.7	2.1	0.1	1.4	4.6	.	.	.	.	.
O=C(O)CN1C(=O)/C(=C\c2cc(Br)ccc2OCc2ccccc2Cl)SC1=S	.	22.4	37.8*	-1.6	2.2	64.8*	71.3*	-7.5	25.8	7.8	1.7	DNMT1 interf DR=>99
Cc1c2cnn(CC(=O)Nc3c(F)c(F)cc(F)c3F)c(=O)c2c(C)n1Cc1ccccc1F	0.7	16.4	62.1*	5.6	85.6*	91.1*	24.1	-4.0	2.3	7.1	13.3	DNMT1 interf DR=>99;Rpn11 inh conf=133.9*;MMP-2 counter-1=24.5;Thrombin FP=22.4
